Results on one molecule are retold here after ChEMBL document CHEMBL4828720, “Macrocyclic Immunoproteasome Inhibitors as a Potential Therapy for Alzheimer's Disease” (J Med Chem, 2021).

The target in data set [1] is T1, Proteasome subunit beta type-9 (Homo sapiens, UniProt P28065).
T1 sequence (P28065 whole entry): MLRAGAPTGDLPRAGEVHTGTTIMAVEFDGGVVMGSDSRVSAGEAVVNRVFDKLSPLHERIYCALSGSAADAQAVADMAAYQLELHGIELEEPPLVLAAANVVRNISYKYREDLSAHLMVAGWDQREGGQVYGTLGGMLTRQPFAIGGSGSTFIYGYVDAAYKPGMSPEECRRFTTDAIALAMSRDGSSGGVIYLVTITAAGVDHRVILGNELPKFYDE
Briefly: Inhibition of human 20S proteasome LMP2 using Ac-PAL-AMC as fluorogenic substrate measured every minute for 1 hr by fluorescence assay. The essentials: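 Preincubated 1 h with inhibitor at 3-10,000 nM (8 concentrations). Substrates at 100 μM: Ac-PAL-AMC (LMP2), Ac-nLPnLD-AMC (Y), Ac-ANW-AMC (LMP7). Ac-WLA-AMC (X) at 20 μM. AMC fluorescence (360/460 nm) read each minute for 1 h; 3 replicates.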

Data set [2] is described as follows: Inhibition of human 20S proteasome X using Ac-WLA-AMC as fluorogenic substrate measured every minute for 1 hr by fluorescence assay. A digest of the protocol:
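Purified human 20S constitutive or immunoproteasome, 50 ng in 20 mM Tris-HCl, 0.5 mM EDTA, 0.035% SDS, pH 8.0. Preincubated 1 h with inhibitor at 3-10,000 nM (8 concentrations). Substrates at 100 μM: Ac-PAL-AMC (LMP2), Ac-nLPnLD-AMC (Y), Ac-ANW-AMC (LMP7). Ac-WLA-AMC (X) at 20 μM. AMC fluorescence (360/460 nm) read each minute for 1 h; 3 replicates.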

For data set [3], the target named is T1, Proteasome subunit beta type-9. Briefly: Inhibition of human 20S proteasome LMP2 activity in human RPMI-8226 cells using Ac-PAL-AMC as fluorogenic substrate incubated for 72 hrs by fluorescence assay. The class given is cell-based.
Data set [4] is described as follows: Metabolic stability in ICR mouse whole blood at 1 uM measured upto 30 mins by LC-MS/MS analysis. Conditions: 0.5 h. In kind it is ADME, tissue-based. The essentials:
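Tissues from male ICR mice, 7 weeks old. Heparinized (25 IU/mL) whole blood, or liver homogenized in ice-cold PBS, prewarmed to 37 °C and spiked to a final 1 μM. Samples taken at 0, 10 and 30 min (blood) or 0, 10 and 20 min (liver). […] Remaining drug quantified by C18 LC-MS/MS.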

Data set [5] is described as follows: Drug concentration in ICR mouse brain at 10 mg/kg, iv after 1 hr by LC-MS/MS analysis. In kind it is ADME, organism-based. Conditions: in vivo. A digest of the protocol:
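ICR mice received a single intravenous dose of 10 mg/kg. Brain homogenates taken at 1 h post-dose were assayed for compound level and for LMP2 activity.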

Data set [6] relates to Mus musculus. In words: Cognitive enhancing effect in Tg2576 mouse assessed as shorter distances travelled before reaching the escape platform at 10 mg/kg, iv administered twice weekly and measured after 5 days by Morris water maze test. In kind it is functional, organism-based. Particulars: time 5.0 day. The essentials:
(§1)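 Tg2576 mice, 9 months old, given 10 mg/kg twice weekly for 3 weeks. Morris water maze in 25 ± 1 °C water, platform hidden 1-1.5 cm below surface. Three 60-s trials a day from randomized start points for 5 days. Swim paths tracked from an overhead camera. Single probe trial on day 6 scored as time in target quadrant. n=5 treated, n=12 control on days 4-5; Student's t-test.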

The test system of data set [7] is Mus musculus. Briefly: Cognitive enhancing effect in Tg2576 mouse assessed as reduction in escape latency at 10 mg/kg, iv administered twice weekly and measured after 5 days by Morris water maze test. The class given is functional, organism-based. Conditions: time 5.0 day. A digest of the protocol:
as §1

The subject of data set [8] is Mus musculus. In words: In vivo inhibition of immunoproteasome in Tg2576 mouse assessed as reduction in serum IL-1alpha level at 10 mg/kg, iv administered twice weekly for 3 weeks by ELISA. The class given is functional, organism-based. A digest of the protocol:
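Serum from Tg2576 mice dosed at 10 mg/kg twice weekly for 3 weeks, diluted 1:5. IL-1α sandwich ELISA: samples and standards 2 h at room temperature, detection antibody 1 h, avidin-HRP 30 min. Stopped with 2N H2SO4 and read at 450 nm against a standard curve of seven twofold dilutions. n=3.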

The nature of data set [9]: Effect on RPE structural integrity in ICR mouse by immunostaining based confocal microscopic analysis. In kind it is ADME. A digest of the protocol: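 RPE collected after behavioral testing from treated Tg2576 mice and from age-matched non-transgenic ICR mice. Eyecups dissected in ice-cold PBS and retina removed. Tissue permeabilized with 0.2% Triton X-100 for 15 min, blocked with 3% BSA, then anti-β-catenin (1:100) overnight at 4 °C. Alexa 555 secondary 2 h, imaged by confocal microscopy.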

Data set [10] in a line: Toxicity in Tg2576 mouse. Conditions: in vivo.
The nature of data set [11]: Toxicity in ICR mouse. Particulars: in vivo.
Data set [12] has as its target Proteasome subunit beta type-9 (Mus musculus) (UniProt P28076). Briefly: Inhibition of LMP2 in mouse BV-2 cells.
Data set [13] relates to Proteasome subunit beta type-9 (Canis lupus familiaris). In words: Inhibition of canine 20S proteasome LMP2 activity in MDCK-II cells using Ac-PAL-AMC as fluorogenic substrate by fluorescence assay.

The structures appear in SMILES notation. Active and inactive are the calls of the source. The rule behind the calls is not given here.

Proteasome subunit beta type-9 (Mus musculus), sequence (P28076 whole entry, looked up): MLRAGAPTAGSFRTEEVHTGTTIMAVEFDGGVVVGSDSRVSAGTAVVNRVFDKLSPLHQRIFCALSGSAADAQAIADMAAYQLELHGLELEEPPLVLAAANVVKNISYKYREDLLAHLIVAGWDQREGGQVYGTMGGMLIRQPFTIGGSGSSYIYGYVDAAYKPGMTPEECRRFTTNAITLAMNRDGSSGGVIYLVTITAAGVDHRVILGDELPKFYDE

For orientation: IC50 means the concentration at which inhibition is half-maximal. Turning to `C[C@]1(C(=O)[C@H](Cc2ccccc2)NC(=O)[C@@H]2Cc3ccc(cc3)OCCCCCCCC(=O)N3CCC[C@H]3C(=O)N2)CO1`, the half-inhibitory concentration (IC50) in data set [1] turned out to be 184 nM; in data set [2] it was 4640 nM; in data set [3] it was 32.7 nM. Moreover, the Stability result in [4] is on record as “Stable”. In data set [5], this molecule displayed a Ct of 3.5 pmol/g. In addition, the result in data set [6] and in data set [7] was Active. Moreover, the inhibition entry in data set [8], in data set [12] and in [13] was “Active” each time. The Activity result in data set [9], in data set [10] and in data set [11] was “Non-Toxic” throughout.
